Screens (PubChem BioAssay)
Hits are enriched below; roughly 3.3% of the tested compounds scored in any of these assays.
SIAE primary: blocks human sialic acid acetylesterase; AID 1053197; SIAE FP-Rh probe binding, fluorescence polarization; Q9HAT2; 370,000 compounds, 0.69% hits; inhibition, % at 9.66 µM;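 active means inhibition above a cutoff: mean of compounds within the control limits plus 3 SD of those, cut at about 17% in these data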
UHRF1 binding: UHRF1 methyl-DNA binding inhibition. AID 687016. inhibition, % at 4.4 µM. 370,000 compounds, 0.75% hits. Q96T88. UHRF1 binding to methylated oligo, TR-FRET; in the data active means inhibition above about 21%;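 further: UHRF1 SRA domain binding a hemimethylated CpG hairpin DNA probe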
Target sequence (Q96T88 whole entry, looked up, the tested form may be a part): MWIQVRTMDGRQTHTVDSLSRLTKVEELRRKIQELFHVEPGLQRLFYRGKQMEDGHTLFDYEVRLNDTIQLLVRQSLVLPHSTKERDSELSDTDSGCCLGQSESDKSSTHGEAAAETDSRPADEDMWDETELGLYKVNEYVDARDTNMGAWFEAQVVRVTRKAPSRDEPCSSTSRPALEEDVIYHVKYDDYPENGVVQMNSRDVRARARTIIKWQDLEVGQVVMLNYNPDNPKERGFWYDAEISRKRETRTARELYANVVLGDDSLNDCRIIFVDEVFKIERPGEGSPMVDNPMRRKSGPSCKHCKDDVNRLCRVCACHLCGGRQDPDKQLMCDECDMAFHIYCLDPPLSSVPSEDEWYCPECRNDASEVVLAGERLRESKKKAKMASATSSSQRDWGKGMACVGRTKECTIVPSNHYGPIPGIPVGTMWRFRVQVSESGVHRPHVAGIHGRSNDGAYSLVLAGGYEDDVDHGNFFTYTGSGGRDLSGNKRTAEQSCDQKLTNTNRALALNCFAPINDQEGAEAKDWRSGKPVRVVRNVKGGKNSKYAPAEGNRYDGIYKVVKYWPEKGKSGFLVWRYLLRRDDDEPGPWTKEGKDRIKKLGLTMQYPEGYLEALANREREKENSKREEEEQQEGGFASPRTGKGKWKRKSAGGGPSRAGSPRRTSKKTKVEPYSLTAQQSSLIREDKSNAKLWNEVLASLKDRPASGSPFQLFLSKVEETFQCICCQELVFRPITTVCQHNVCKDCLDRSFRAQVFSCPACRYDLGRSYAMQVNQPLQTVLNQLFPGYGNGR
TDP2 inh: TDP2 (human) inhibition, absorbance primary screen. recombinant TDP2, T5PNP hydrolysis, p-nitrophenol absorbance 415 nm. inhibition, % at 12.8 µM. 370,000 compounds, 0.34% hits. AID 720702;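 active means inhibition above the mean of all tested compounds plus 3 SD, set per campaign, cut at about 25% in these data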
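Test system: Human TDP2 enzyme | Reagent: 5 mM T5PNP | Compound dosing: 12.8 µM single point, 1% DMSO | Incubation: Enzyme reaction with compound for 2 h at 37 °C | Technique: p-Nitrophenol epi absorbance | Read-out: % inhibition relative to enzyme-containing and enzyme-free wells | Benchmarks: High control without enzyme, low control DMSO plus TDP2 | Replicates: Singlicate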
MBD2 DNA inh: inhibitors of human MBD2 binding to methylated oligonucleotide | 370,000 compounds, 0.31% hits | TR-FRET | inhibition, % at 4.4 µM; in the data active means inhibition above about 13%
PRMT1 FP inh: inhibitors of human PRMT1 | Q99873 | recombinant PRMT1, activity-based probe fluorescence polarization | inhibition, % at 2.79 µM | 370,000 compounds, 1.3% hits;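 active means inhibition above about 21% made by adding two undisclosed values, limit read from the data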
LEDGF integ inh: blocks HIV-1 LEDGF/p75-dependent DNA integration; TR-FRET IN-LEDGF/p75 DNA integration, Eu/Cy5; inhibition, % at 3.7 µM; 370,000 compounds, 0.64% hits; AID 743269;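 active means inhibition above the screen-wide mean plus 3 SD, cut at about 13% in these data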;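 further: signal is the Cy5 over europium emission ratio at 671 and 618 nm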
SIAE confirm: confirmation of human SIAE inhibitors; shares compounds with SIAE primary; SIAE FP-Rh activity-based probe, fluorescence polarization; inhibition, % at 9.66 µM; 2,300 compounds, 13% hits; AID 1117263;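 active means mean inhibition of the replicates above the hit cutoff set in the primary screen, cut at about 17% in these data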;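 further: inhibitors lower polarization as more probe stays unbound to SIAE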
Numbers stand for hits.

What do the screens show for `CCOC(=O)CC(=O)CSc1nc2c(sc(=S)n2-c2ccc(OCC)cc2)c(=O)[nH]1`?
SIAE primary: 20.3; UHRF1 binding: inactive; TDP2 inh: inactive; MBD2 DNA inh: inactive; PRMT1 FP inh: inactive; LEDGF integ inh: inactive; SIAE confirm: inactive

Results for C=CCn1c(Cc2cccs2)nnc1SCC(=O)Nc1ccc2c(c1)OCO2 ?
SIAE primary: inactive; UHRF1 binding: inactive; TDP2 inh: inactive; MBD2 DNA inh: inactive; PRMT1 FP inh: inactive; LEDGF integ inh: inactive

Results for COCCNc1nc(NCCOc2ccccc2Cl)c2sc(-c3ccccc3)cc2n1 ?
SIAE primary: 20; UHRF1 binding: inactive; TDP2 inh: inactive; MBD2 DNA inh: inactive; PRMT1 FP inh: inactive; LEDGF integ inh: inactive; SIAE confirm: 26

Results for COc1ccccc1[N+](=O)[O-] ?
SIAE primary: inactive; UHRF1 binding: inactive; TDP2 inh: inactive; MBD2 DNA inh: inactive; PRMT1 FP inh: inactive; LEDGF integ inh: inactive

What do the screens show for `O=C(N/N=C\c1c(O)ccc2ccccc12)c1cncc(Br)c1`?
SIAE primary: 31; UHRF1 binding: inactive; TDP2 inh: inactive; MBD2 DNA inh: inactive; PRMT1 FP inh: inactive; LEDGF integ inh: inactive; SIAE confirm: inactive

What do the screens show for `O=C(CCc1ccccc1)N[C@H]1[C@H](O)CCC[C@]12C(=O)N(Cc1ccccc1)c1ccccc12`?
SIAE primary: inactive; UHRF1 binding: inactive; TDP2 inh: inactive; MBD2 DNA inh: inactive; PRMT1 FP inh: inactive; LEDGF integ inh: inactive

How did O=C(COC(=O)c1cccnc1)c1ccc(Cl)cc1 do in these assays?
SIAE primary: 18; UHRF1 binding: inactive; TDP2 inh: inactive; MBD2 DNA inh: inactive; PRMT1 FP inh: inactive; LEDGF integ inh: inactive; SIAE confirm: inactive

Results for Cn1c(=O)c2cc(S(=O)(=O)N3CCN(CCO)CC3)ccc2n(C)c1=O ?
SIAE primary: inactive; UHRF1 binding: inactive; TDP2 inh: inactive; MBD2 DNA inh: inactive; PRMT1 FP inh: inactive; LEDGF integ inh: inactive

What do the screens show for `CC(=O)NNC(=S)Nc1cc(S(=O)(=O)N(C)C)ccc1C`?
SIAE primary: inactive; UHRF1 binding: inactive; TDP2 inh: inactive; MBD2 DNA inh: inactive; PRMT1 FP inh: inactive; LEDGF integ inh: inactive

How did CC(=O)Oc1cc(C)c(Cl)c2c(OC(C)=O)cc(C(C)=O)c(O)c12 do in these assays?
SIAE primary: 36; UHRF1 binding: inactive; TDP2 inh: inactive; MBD2 DNA inh: inactive; PRMT1 FP inh: 24; LEDGF integ inh: inactive; SIAE confirm: 18

What do the screens show for `O=C(OCCN1CCN(C2CN(Cc3cn(Cc4cccc(F)c4)nn3)S(=O)(=O)C2)CC1)c1cc2ccccc2o1` (stereo not drawn)?
SIAE primary: inactive; UHRF1 binding: inactive; TDP2 inh: inactive; MBD2 DNA inh: inactive; PRMT1 FP inh: inactive; LEDGF integ inh: inactive

Results for Cc1nn(C)c(Cl)c1CN1CCC(CO)(CCOc2ccccc2)CC1 ?
SIAE primary: 17.2; UHRF1 binding: inactive; TDP2 inh: inactive; MBD2 DNA inh: inactive; PRMT1 FP inh: inactive; LEDGF integ inh: inactive; SIAE confirm: inactive

How did Cc1cccc(C)c1OCc1cccc(C2Nc3ccccc3C(=O)N2Cc2ccco2)c1 (stereo not drawn) do in these assays?
SIAE primary: inactive; UHRF1 binding: inactive; TDP2 inh: inactive; MBD2 DNA inh: inactive; PRMT1 FP inh: inactive; LEDGF integ inh: inactive

How did CCOc1cc(N(CC)CC)ccc1/C=C(/C#N)c1nc2ccccc2[nH]1 do in these assays?
SIAE primary: 26.6; UHRF1 binding: inactive; TDP2 inh: inactive; MBD2 DNA inh: inactive; PRMT1 FP inh: inactive; LEDGF integ inh: inactive; SIAE confirm: inactive

Results for O=c1ccc2c(-c3ccccc3)c3ccc(O)cc3oc-2c1 ?
SIAE primary: 36; UHRF1 binding: inactive; TDP2 inh: inactive; MBD2 DNA inh: inactive; PRMT1 FP inh: 90; LEDGF integ inh: inactive; SIAE confirm: 36

Results for CC1=NN(C(N)=S)C(=O)C1N=Nc1ccc(C)cc1C (stereo not drawn) ?
SIAE primary: inactive; UHRF1 binding: inactive; TDP2 inh: inactive; MBD2 DNA inh: inactive; PRMT1 FP inh: inactive; LEDGF integ inh: inactive

Results for CCn1c2ccccc2c2cc(NC(=O)CSc3nnc(C4CC4)n3Cc3ccco3)ccc21 ?
SIAE primary: inactive; UHRF1 binding: inactive; TDP2 inh: inactive; MBD2 DNA inh: inactive; PRMT1 FP inh: inactive; LEDGF integ inh: inactive

How did O=C(CSc1ccccc1)Nc1ccc(N2CCOCC2)c(F)c1 do in these assays?
SIAE primary: 17.7; UHRF1 binding: inactive; TDP2 inh: inactive; MBD2 DNA inh: inactive; PRMT1 FP inh: inactive; LEDGF integ inh: inactive; SIAE confirm: inactive

What do the screens show for `O=C1NC[C@@H](CCCCN2CCN(Cc3ccccc3)C(=O)C2=O)N(CCC2CCCCC2)C1=O`?
SIAE primary: 18.3; UHRF1 binding: inactive; TDP2 inh: inactive; MBD2 DNA inh: inactive; PRMT1 FP inh: inactive; LEDGF integ inh: inactive; SIAE confirm: inactive

Results for O=C(NC1CCSc2ccccc21)c1cccc(S(=O)(=O)N2CCOCC2)c1 (stereo not drawn) ?
SIAE primary: inactive; UHRF1 binding: inactive; TDP2 inh: inactive; MBD2 DNA inh: inactive; PRMT1 FP inh: inactive; LEDGF integ inh: inactive

How did COc1ccc(-c2[nH]c(-c3cc(OC)c4c(c3)OCO4)nc2-c2ccccc2)cc1 do in these assays?
SIAE primary: 26; UHRF1 binding: inactive; TDP2 inh: inactive; MBD2 DNA inh: inactive; PRMT1 FP inh: inactive; LEDGF integ inh: inactive; SIAE confirm: inactive

How did C[C@H]1Cn2nnc(-c3ccccc3)c2Cn2c3ccccc3c(=O)n21 do in these assays?
SIAE primary: inactive; UHRF1 binding: inactive; TDP2 inh: inactive; MBD2 DNA inh: inactive; PRMT1 FP inh: inactive; LEDGF integ inh: inactive

How did Cn1c(CCN2CCN(c3ccccn3)CC2)nc2cc(NC(=O)COc3ccccc3)ccc21 do in these assays?
SIAE primary: 69.8; UHRF1 binding: inactive; TDP2 inh: inactive; MBD2 DNA inh: inactive; PRMT1 FP inh: inactive; LEDGF integ inh: inactive; SIAE confirm: inactive

What do the screens show for `CCOc1ccc(NC(=O)CCC(=O)Nc2cc(OC)c(NC(=O)c3ccco3)cc2OC)cc1`?
SIAE primary: 19.0; UHRF1 binding: inactive; TDP2 inh: inactive; MBD2 DNA inh: inactive; PRMT1 FP inh: inactive; LEDGF integ inh: inactive; SIAE confirm: inactive

What do the screens show for `Cc1ccc(CNC(=O)[C@H]2O[C@@H](n3cnc4c(N)ncnc43)[C@H](O)[C@@H]2O)o1`?
SIAE primary: 17; UHRF1 binding: inactive; TDP2 inh: inactive; MBD2 DNA inh: inactive; PRMT1 FP inh: inactive; LEDGF integ inh: inactive; SIAE confirm: 20
